Experimental findings from ChEMBL document CHEMBL1132600 are described below.

System in one assay: not listed separately
Description: Ratio of Vmax value and Km value of the compound. The procedure, abridged:
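Sprague–Dawley rat brain microsomes (105000g pellet) at 0.3 mg/mL protein, 37 °C, pH 7.4, BSA as carrier. Varied substrate concentrations, sampled at least four times within the linear initial range. Arachidonic acid formed measured by RP-HPLC (UV 204 nm, calibration curve). Initial velocity vs substrate concentration fitted to Michaelis–Menten.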
For `CCCCC/C=C\C/C=C\C/C=C\C/C=C\CCCC(=O)Nc1ccccc1O`, the Vmax / Km (ml min-1 kg-1) was determined as 0.43.
As for `CCCCC/C=C\C/C=C\C/C=C\C/C=C\CCCC(N)=O`, the Vmax / Km (ml min-1 mg-1) was 1.24.
Consider `CCCCC/C=C\C/C=C\C/C=C\C/C=C\CCCC(=O)N[C@@H](C)CO`, for which the Vmax / Km (ml min-1 kg-1) amounted to 0.049.
`CCCCC/C=C\C/C=C\C/C=C\C/C=C\CCCC(=O)N[C@H](C)CO`: the Vmax / Km (ml min-1 kg-1) stood at 0.011.

A further assay concerns the target T1, Fatty-acid amide hydrolase 1 (Rattus norvegicus) (UniProt P97612).
T1 sequence (whole entry): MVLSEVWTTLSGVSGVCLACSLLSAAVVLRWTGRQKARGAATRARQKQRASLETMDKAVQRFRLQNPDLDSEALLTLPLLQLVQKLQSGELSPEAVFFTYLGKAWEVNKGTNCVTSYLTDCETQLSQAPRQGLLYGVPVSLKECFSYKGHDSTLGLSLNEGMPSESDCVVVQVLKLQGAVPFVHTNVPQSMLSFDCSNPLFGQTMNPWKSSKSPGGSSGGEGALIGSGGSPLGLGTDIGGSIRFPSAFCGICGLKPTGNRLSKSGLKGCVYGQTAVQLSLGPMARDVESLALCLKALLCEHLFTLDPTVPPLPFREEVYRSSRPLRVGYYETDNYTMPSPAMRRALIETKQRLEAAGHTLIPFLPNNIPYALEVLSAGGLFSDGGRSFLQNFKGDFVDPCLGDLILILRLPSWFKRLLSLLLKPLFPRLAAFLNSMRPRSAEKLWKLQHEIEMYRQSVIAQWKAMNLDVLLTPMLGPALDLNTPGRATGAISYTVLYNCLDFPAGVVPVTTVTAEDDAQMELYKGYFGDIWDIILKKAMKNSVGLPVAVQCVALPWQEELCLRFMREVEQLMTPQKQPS
The experiment in a line: Tested for hydrolysis by rat brain microsomal anandamide amidohydrolase (AAH). The procedure, abridged:
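Substrate at 100 μM (final) with 150 μg rat brain microsomal protein in 50 mM Tris·HCl, 1 mM EDTA, 0.1% BSA, pH 7.4, 37 °C, 15 min with shaking. Stopped with acetonitrile. Products quantified by RP-HPLC: arachidonic acid at 204 nm, or ethanolamine-type amine by OPA precolumn derivatization at 230 nm. Substrate-free blank subtracted. Four experiments in duplicate.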
`CCCCCCCC/C=C\CCCCCCCC(=O)N[C@@H](C)CO` registered a Rate of hydrolysis (nM min-1 mg-1) of 0.47 and a Relative rate of hydrolysis of 3.6%.
The molecule `CCCCC/C=C\C/C=C\C/C=C\C/C=C\CCCC(=O)NCCO` returned a Rate of hydrolysis (nM min-1 mg-1) of 1.3.
For `CCCCC/C=C\C/C=C\C/C=C\C/C=C\CCCC(=O)NCC(C)C`, the Rate of hydrolysis (nM min-1 mg-1) is 0.025 and the Relative rate of hydrolysis worked out at 2%.
As to `CCCCCCCCCCCCCCCCCC(=O)NCCO`, the Rate of hydrolysis (nM min-1 mg-1) was 0.2 and the Relative rate of hydrolysis was 15%.
In the case of `CCCCC/C=C\C/C=C\C/C=C\C/C=C\CCCC(=O)Nc1ccccc1O`, the Rate of hydrolysis (nM min-1 mg-1) is 2.51 and the Relative rate of hydrolysis was determined as 193%.
The molecule `CCCCC/C=C\C/C=C\C/C=C\C/C=C\CCCC(N)=O` registered a Rate of hydrolysis (nM min-1 mg-1) of 2.85 and a Relative rate of hydrolysis of 219%.
Taken in the same sequence, the figures for `CCCCC/C=C\C/C=C\C/C=C\C/C=C\CCCC(=O)OCC(O)CO` (stereo not drawn) were 3.43 and 264%.
For `CCCCC/C=C\C/C=C\C/C=C\C/C=C\CCCC(=O)NC1CCC(O)CC1` (stereo not drawn), in that order: 0.299 and 2%.
For `CCCCC/C=C\C/C=C\C/C=C\C/C=C\CCCC(=O)NC(C)(C)CO`, in that order: 0.056 and 4.3%.
`CCCCC/C=C\C/C=C\C/C=C\C/C=C\CCCC(=O)Nc1cccc(O)c1`: the Rate of hydrolysis (nM min-1 mg-1) is 1.98 and the Relative rate of hydrolysis was determined as 152%.
Taken in the same sequence, the figures for `CCCCC/C=C\C/C=C\C/C=C\C/C=C\CCCC(=O)OC(CO)CO` were 3.27 and 251%.
The molecule `CCCCC/C=C\C/C=C\CCCCCCCC(=O)NCCO` returned a Rate of hydrolysis (nM min-1 mg-1) of 0.98.
Consider `CCCCC/C=C\C/C=C\C/C=C\C/C=C\CCCC(=O)NC[C@@H](C)O`, for which the Rate of hydrolysis (nM min-1 mg-1) was found to be 1.58 and the Relative rate of hydrolysis amounted to 121%.
For `CCCCC/C=C\C/C=C\C/C=C\C/C=C\CCCC(=O)NC[C@H](C)O`, in that order: 0.273 and 21%.
For `CCCCC/C=C\C/C=C\C/C=C\C/C=C\CCCC(=O)N[C@H](C)CC`, in that order: 0 and 0%.
`CCCCC/C=C\C/C=C\C/C=C\C/C=C\CCC(C)(C)C(=O)NCCO` displayed a Rate of hydrolysis (nM min-1 mg-1) of 0.0094 and a Relative rate of hydrolysis of 0.7%.
The molecule `CCCCC/C=C\C/C=C\C/C=C\C/C=C\CCCC(=O)N[C@@H](C)CO` showed a Rate of hydrolysis (nM min-1 mg-1) of 0.299.
In turn, `CCCCC/C=C\C/C=C\C/C=C\C/C=C\CCCC(=O)N(CCO)CCO` returned a Rate of hydrolysis (nM min-1 mg-1) of 0.
Molecule `CCCCC/C=C\C/C=C\C/C=C\C/C=C\CCCC(=O)N(C)CCO` gave a Rate of hydrolysis (nM min-1 mg-1) of 0 and a Relative rate of hydrolysis of 0%.
For `CCCCC/C=C\C/C=C\C/C=C\C/C=C\CCCC(=O)N[C@H](C)CO`, the Rate of hydrolysis (nM min-1 mg-1) was determined as 0.03.
For the molecule `CCCCC/C=C\C/C=C\C/C=C\C/C=C\CCCC(=O)NC(C)(C)C`, the Rate of hydrolysis (nM min-1 mg-1) amounted to 0.022 and the Relative rate of hydrolysis was found to be 1.8%.
Taken in the same sequence, the figures for `CCCCC/C=C\C/C=C\C/C=C\C/C=C\CCCC(=O)Nc1ccc(O)cc1` were 0.208 and 16%.
As to `CCCCC/C=C\C/C=C\C/C=C\C/C=C\CCCC(=O)N[C@@H](C)CC`, the Rate of hydrolysis (nM min-1 mg-1) is 0.082 and the Relative rate of hydrolysis was 6.3%.
For `CCCCC/C=C\C/C=C\C/C=C\C/C=C\CCCC(=O)NCCF`, in that order: 1.65 and 127%.
Taken in the same sequence, the figures for `CCCCC/C=C\C/C=C\C/C=C\C/C=C\CCCC(=O)Nc1ccc(CO)cc1` were 0 and 0%.
`CCCCCCCC/C=C\CCCCCCCC(=O)NCCO` returned a Rate of hydrolysis (nM min-1 mg-1) of 0.79 and a Relative rate of hydrolysis of 61.1%.
Molecule `CCCCC/C=C\C/C=C\CCCCCCCC(=O)N[C@@H](C)CO` had a Rate of hydrolysis (nM min-1 mg-1) of 0.27 and a Relative rate of hydrolysis of 20.5%.
